In the first experiment the test system is KB. The experiment in a line: Cytotoxicity against human KB cells after 48 hrs by MTT assay. It is filed as functional, cell-based.
Settings: not given
In outline: (§1)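 Cells grown in DMEM with 10% FBS, seeded at 6 × 10^4 cells/mL per well. Compounds in DMSO added at five concentrations, each in triplicate. Incubated 48 h at 37 °C in 5% CO2, then MTT (4 mg/mL) for another 4 h. Cells lysed in DMSO, absorbance read at 570 nm. At least three independent experiments.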
In general terms: Tetrazolium dyes change colour on reduction, which living cells bring about.
By IC50 is commonly meant the concentration needed to halve the response being measured. `CCO[C@@]12C[C@H]3[C@@H](CCC4[C@](C)(C(=O)OC)CCC[C@@]43C=O)[C@@H](C)C1=CC(=O)O2` (stereo not given in full): half-maximal inhibition (IC50) was put at 7.4 µM. This lies in the single-digit micromolar range.

`COc1cccc2c1C(=O)c1c(O)c3c(c(O)c1C2=O)C[C@@](O)(C(=O)CO)C[C@@H]3O[C@H]1C[C@H](N)[C@H](O)[C@H](C)O1` [DOXORUBICIN] came in with an IC50 of 1.4 µM.

In the next experiment the test system is Plasmodium falciparum. The experiment in a line: Antimalarial activity against chloroquine-resistant Plasmodium falciparum K1 by microculture radioisotope technique. Type of experiment: functional, organism-based.
Settings: not given
In outline: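 Microculture radioisotope technique on P. falciparum K1 (multidrug-resistant strain), parasites kept in continuous culture. Three replications per experiment. IC50 reported as mean ± SD of triplicate experiments.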
As to `CCOC1OCC2(C(=O)OC)CCCC13[C@H]1C[C@@]4(OC)OC(=O)C=C4[C@H](C)[C@@H]1CC[C@@H]23` (stereo not given in full), the concentration for half-maximal inhibition (IC50) worked out at 19.2 µM.

Take `CCO[C@@]12C[C@H]3[C@@H](CCC4C(C(=O)OC)(C(=O)OC)CCC[C@@]43C=O)[C@@H](C)C1=CC(=O)O2` (stereo not given in full): the half-inhibitory concentration (IC50) was found to be 38.9 µM.

The compound `CCO[C@@]12C[C@H]3[C@@H](CCC4[C@](C)(C(=O)OC)CCC[C@@]43C=O)[C@@H](C)C1=CC(=O)O2` (stereo not given in full) registered an IC50 of 29.7 µM.

`CCO[C@H]1OC(OC)C23CCCC1(C(=O)OC)[C@@H]2CC[C@H]1[C@@H](C)C2=CC(=O)O[C@]2(OCC)C[C@@H]13` (stereo not given in full) came in with a concentration for half-maximal inhibition (IC50) of 32.1 µM.

Compound `COC(=O)C12CCCC3(C(OC)OC1O)[C@H]1C[C@@]4(O)OC(=O)C=C4[C@H](C)[C@@H]1CC[C@@H]23` (stereo not given in full) registered an IC50 of 0.52 µM.

`COC(=O)C12CCCC3([C@H](O)OC1)[C@H]1C[C@@]4(O)OC(=O)C=C4[C@H](C)[C@@H]1CC[C@@H]23` (stereo not given in full): the half-inhibitory concentration (IC50) was determined as 0.78 µM.

As to `CCO[C@@H]1OC(OC)C2(C(=O)OC)CCCC13[C@H]1C[C@@]4(OCC)OC(=O)C=C4[C@H](C)[C@@H]1CC[C@@H]23` (stereo not given in full), the 50% inhibitory concentration (IC50) came to 34.8 µM. This IC50 is about 45-fold higher than that of the compound before.

In turn, `COC(=O)[C@]1(C)CCC[C@@]2(CO)C1CC[C@H]1[C@@H](C)C3=CC(=O)O[C@]3(O)C[C@@H]12` (stereo not given in full) returned an IC50 of 2.5 µM.

`CCO[C@@]12C[C@H]3[C@@H](CCC4[C@](C)(C(=O)OC)CCC[C@@]43C(=O)O)[C@@H](C)C1=CC(=O)O2` (stereo not given in full) yielded a half-inhibitory concentration (IC50) of 41.2 µM.

`CCO[C@@]12C[C@H]3[C@@H](CC[C@H]4C5(C(=O)OC)CCCC34C(OC)O[C@@H]5OC)[C@@H](C)C1=CC(=O)O2` (stereo not given in full) yielded a half-inhibitory concentration (IC50) of 28.4 µM.

For `CCO[C@@]12C[C@H]3[C@@H](CC[C@H]4C5(C(=O)OC)CCCC34[C@H](O)OC5)[C@@H](C)C1=CC(=O)O2` (stereo not given in full), half-maximal inhibition (IC50) required 7.4 µM.

The compound `CCO[C@@]12C[C@H]3[C@@H](CC[C@H]4C5(C(=O)OC)CCCC34C(OC)OC5)[C@@H](C)C1=CC(=O)O2` (stereo not given in full) displayed a half-maximal inhibitory concentration (IC50) of 15.7 µM.

The subject of a further experiment is HT-29. The experiment in a line: Cytotoxicity against human HT-29 cells after 48 hrs by MTT assay. It is filed as functional, cell-based. Conditions: HT-29, 48 h. The gist of the method: as §1
`COc1cccc2c1C(=O)c1c(O)c3c(c(O)c1C2=O)C[C@@](O)(C(=O)CO)C[C@@H]3O[C@H]1C[C@H](N)[C@H](O)[C@H](C)O1` [DOXORUBICIN]: the 50% inhibitory concentration (IC50) came out at 0.68 µM.
